Results gathered from unrelated publications.
Each line is one published result; the experiments were not run side by side.
Target: MAP kinase-interacting serine/threonine-protein kinase 1 (MKNK1, Homo sapiens, UniProt Q9BUB5)

Structure (SMILES) | test | conditions | measurement | result
CCCCC(=O)Nc1ccc(-c2ccc3ncn(CCC)c(=O)c3c2)cn1 | binding, competition with immobilised ligand | 0.5 µM | remaining binding | 100%
C#Cc1cc(-c2cc(Nc3nc(N[C@@H](C)c4ccc(F)cn4)ncc3Cl)n[nH]2)ccc1C=O | enzyme activity, inhibitor | 0.2 µM | inhibition | 9.43%
CN1CCN(C(=O)c2ccc(NC(=O)Nc3ccc(N(C)c4ccnc(Nc5ccc(CS(C)(=O)=O)cc5)n4)cc3)cc2)CC1 | binding, competition with immobilised ligand | 1 µM | remaining binding | 65%
CC(C)S(=O)(=O)c1ccc2nccc(Nc3ccc4sc(C5CCCC5)nc4c3)c2c1 | enzyme activity, inhibitor | 1 µM | activity vs control | 106%
CO[C@@H]1[C@H](N(C)C(=O)c2ccccc2)C[C@H]2O[C@]1(C)n1c3ccccc3c3c4c(c5c6ccccc6n2c5c31)C(=O)NC4 | enzyme activity, inhibitor | 1 µM | inhibition | 20%
Cc1ccc(NC(=O)c2ccnc(C(F)(F)F)c2)cc1-c1cc(OCCO)nc(N2CCOCC2)c1 | binding, competition with immobilised ligand | 1 µM | remaining binding | 85%
COc1ccc2oc(-c3ccc4nc(N)oc4c3)c/c(=N\c3ccccc3NC(=O)CCN)c2c1 | binding | 1 µM | remaining binding | 107%
CC#CC(=O)N1CCC[C@H]1c1nc(-c2ccc(C(=O)Nc3ccccn3)cc2)c2c(N)nccn12 | enzyme activity, inhibitor | 1 µM | inhibition | 0%
N#Cc1ccc(NC(=O)Nc2ccccc2)cc1 | cell-free assay, competition with immobilised ligand | 25 µM | remaining binding | 75%
C#Cc1cnc(Nc2ccnc(CO)c2)nc1Nc1ccccc1S(C)(=O)=NC#N (centres unmarked) | cell-free assay | 1 µM | remaining signal | 100%
C1=C/COCc2cc(ccc2OCCN2CCCC2)Nc2nccc(n2)-c2cccc(c2)COC/1 | binding | 0.1 µM | remaining binding | 78%
